This passage reports cytotoxicity results from ChEMBL document CHEMBL4513216, “Probing the Open Global Health Chemical Diversity Library for Multistage-Active Starting Points for Next-Generation Antimalarials” (ACS Infect Dis, 2020).

The series in a line: Toxicity liver stage against HepG2, at 10uM. The series is classed as cell-based. On the set-up: test concentration 10 uM, cell line HepG2-A16-CD81EGFP. The note with it: human, HepG2-A16-CD81EGFP cells; read-out: INHIBITION
In short, it runs like this: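 Uninfected HepG2-A16-CD81EGFP cells, 3 × 10^3 per well, 1536-well, plated on prespotted compound at 10 μM final, parasite-free screening media added to match infected plates; puromycin 10 μM positive, DMSO 0.5% negative; run in parallel with 48 h PbLuc assay at 37 °C, 5% CO2; viability by CellTiter-Glo luminescence, normalized to controls.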
With `CCOc1cc(CNc2nnn(C)n2)ccc1OCc1ccc(Cl)cc1`, the cytotoxicity at 10 µM was determined as 6.04%.

As to `CCN(CC)CCNC(=O)CCc1c(C)nn(-c2ccc(Cl)cc2)c1C`, the cytotoxicity at 10 µM was -5.93%. Next, `O=C1CSC(c2ccsc2)c2c(n(C3CCCC3)[nH]c2=O)N1` (stereo unspecified): -11.6%. Regarding `COCCn1ccc2c(C(=O)NC3CN4CCC3CC4)cccc21` (stereo unspecified), the cytotoxicity at 10 µM was -51.6%.

On to `Cc1ccc(NC(=O)c2nc3c(s2)CCCN3C(C)C)cn1`, for which the cytotoxicity at 10 µM came out at 0.93%. In the case of `CN(C)S(=O)(=O)N1CCC2(COCc3cnc(NCC4CC4)nc32)C1` (stereo unspecified), the cytotoxicity at 10 µM amounted to 7.66%.

For `COCCO[C@H]1CCN(C(=O)NC2CC2)[C@H]1Cc1cnn(C)c1`, the cytotoxicity at 10 µM came to 8.36%. The same measure for `CN(c1ncc(C(=O)NCc2ccccc2)c(N)n1)C1CCCCC1`: -4.31%. `CCn1nc(C)c2nc(C)nc(NCCc3ccc(C)cc3)c21`: the cytotoxicity at 10 µM amounted to 50.9%. On to `Cc1ccnn1CC(=O)Nc1cc(-c2ccncc2)[nH]n1`, for which the cytotoxicity at 10 µM is -4.34%. Next, `Cn1ccnc1-c1nc(NC2CCCC2)ncc1-c1cccc(F)c1`: 14.1%; `Cn1cc(CN2CCCCC2c2ccc(-c3cccc(F)c3)nc2)cn1` (stereo unspecified): 6.77%. Next, `O=C(COc1ccccc1F)N1CCCCC1c1ccn2ccnc2n1` (stereo unspecified): -8.52%; `O=C(C1CCCC1)N1CCCC(c2cccc(-n3ccnc3)n2)C1` (stereo unspecified): -5.52%. The same measure for `CN1CCC(Cc2cc(Nc3ncccn3)ncn2)CC1`: 1.05%; for `c1ccc(C2=NOC3(CCN(Cc4c[nH]c5ccccc45)CC3)C2)cc1`: 3.93%; for `Cc1cc(C(=O)NCC(F)(F)F)c2c(C3CCNCC3)noc2n1`: 10.4%. With `Cc1ccc(-n2nnnc2SCN2CCCCC2=O)cc1C`, the cytotoxicity at 10 µM is -46.6%. For the compound `Cc1cnn(CC2CN(c3ncnc4c3CCC4)CCO2)c1` (stereo unspecified), the cytotoxicity at 10 µM stood at 56.5%.

For the compound `COC(=O)NCC(=O)N1CCC(c2cc3ccccc3[nH]2)CC1`, the cytotoxicity at 10 µM is -8.55%.

On to `CC(c1ccc(F)cc1F)N1CCN(CCN2CCCC2=O)CC1` (stereo unspecified), for which the cytotoxicity at 10 µM was -5.61%. As for `COc1ccc(C2CCN(CCCC#N)CC2)cc1`, the cytotoxicity at 10 µM was -9.89%.

On to `O=C(NCc1nnc2ccccn12)N1CCOC(c2cccs2)C1` (stereo unspecified), for which the cytotoxicity at 10 µM is 1.64%. Next, `CC(C)c1ncc2c(n1)CN(c1ncnc3[nH]ccc13)CC2`: -3.28%.

For `Cc1noc(C)c1CN(C)Cc1csc(-c2ccccc2F)n1`, the cytotoxicity at 10 µM was found to be 37.2%. Next, `COc1cc(OC)cc(N2CCC(NC(=O)c3cccn3C)CC2)c1`: -2.1%; `COc1cccc(CN2CCCC2c2ccc[nH]2)c1` (stereo unspecified): -1.38%. The same measure for `NC(=O)COc1cccc(CN2CCCC2c2ccc[nH]2)c1` (stereo unspecified): 8.58%; for `N#Cc1ccccc1N1CCCN(CC(=O)Nc2ccccc2Cl)CC1`: 1.11%; for `Fc1ccc(CNCc2nnc3n2CC(C(F)(F)F)CC3)c(F)c1` (stereo unspecified): 0.411%. Turning to `CCCn1cc(CNCC(c2ccc(C)s2)N2CCOCC2)cn1` (stereo unspecified), the cytotoxicity at 10 µM is -0.248%.

`Cc1ccc(C2CCCN2CC(=O)N(CCC#N)c2ccccc2)cc1` (stereo unspecified): the cytotoxicity at 10 µM was -6.89%.

`CCNC(=O)NC(=O)CN1CCC(c2c[nH]c3ccc(OC)cc23)CC1`: the cytotoxicity at 10 µM was -12.9%. Regarding `COc1cc(CNC(C)c2cccc(Cl)c2)cc(OC)c1OC` (stereo unspecified), the cytotoxicity at 10 µM came to 5.02%. Next, `CCC(CNC(=O)c1ccccc1OC)N1CCc2ccccc2C1` (stereo unspecified): 12%. The same measure for `CN(CCCc1n[nH]c(N)c1C#N)C(=O)Nc1cc(Cl)cc(Cl)c1`: 11.1%; for `OCc1cc2ccccc2nc1NCC1CCN(CC(F)(F)F)C1` (stereo unspecified): -55.7%. Next, `CCNC(=O)N(C)C(c1cccnc1)C(C)C` (stereo unspecified): -10.2%; `CSCc1cc(F)ccc1CNCc1ncc[nH]1`: 11.5%. As to `O=C(COC1CCCC1)NC(C(=O)Nc1cc[nH]n1)c1ccccc1` (stereo unspecified), the cytotoxicity at 10 µM is -10.7%. The same measure for `CCOc1ccccc1CNC(=O)NCC(c1cnn(C)c1)N(C)C` (stereo unspecified): 4.15%; for `CC(NCc1cccs1)c1ccc(OCc2nccn2C)cc1` (stereo unspecified): -7.88%. The same measure for `CCc1nnc(CN2CCC(C3CCCCCN3C(=O)C3CC3)CC2)o1` (stereo unspecified): -49.7%; for `CC1CN(C(=O)c2cscn2)c2ccccc2S1` (stereo unspecified): 6.43%; for `Cc1ncc2c(n1)CCCC2NC(=O)c1ccccc1Cn1cncn1` (stereo unspecified): -24.4%.

With `CC(C)CC(C)N(C)C(=O)CCn1cccn1` (stereo unspecified), the cytotoxicity at 10 µM is 0.395%. Regarding `Cc1oncc1C(=O)N1CC[C@H]2[C@H]1CCN2S(C)(=O)=O`, the cytotoxicity at 10 µM was -99.4%. Next, `O=C(Cc1ccsc1)N1C[C@H]2CCC[C@@]2(COCc2ccccn2)C1`: -102%; `CN(C)C(=O)N1CCn2c(Cn3cccn3)cnc2C1`: -76.7%. Next, `c1csc(COC[C@H]2CCC[C@]23CN(Cc2ccoc2)CCO3)n1`: -67.3%; `O=c1[nH][nH]cc1-c1ccnc(NCCc2cccc(O)c2)n1`: -7.83%. Turning to `Cc1ccc(C(=O)N2CC[C@@]3(O)CCN(C(=O)N(C)C)C[C@H]3C2)cc1Cl`, the cytotoxicity at 10 µM was -45.5%. Turning to `C[C@@H]1CN(C2CCN(Cc3cnc(-c4cccs4)nc3)CC2)C[C@H](C)O1`, the cytotoxicity at 10 µM was -13.7%. Next, `N#Cc1ccccc1CN1CCC2(CC1)CC(c1ccccc1)C(=O)N2` (stereo unspecified): -44.8%. As for `CSC(C)CCN(Cc1ccccn1)Cc1sccc1C` (stereo unspecified), the cytotoxicity at 10 µM is -2.49%. Next, `COCCN(Cc1ccc(C)cc1)Cc1c[nH]cn1`: -42.3%.

As for `NC1(C(=O)NCC2CCCN(Cc3cccc4nonc34)C2)CCC1` (stereo unspecified), the cytotoxicity at 10 µM is -43.8%. Regarding `CC(C)c1cc(CN(C)C(=O)C(C)N2CCc3ccccc3C2)no1` (stereo unspecified), the cytotoxicity at 10 µM came out at 4.24%. For `Oc1cc(CNCCCN2CCCC2)nc2ccc(F)cc12`, the cytotoxicity at 10 µM was -56%. The same measure for `Nc1nc2c(c(NCc3ccc(C(=O)N4CCCC4)cc3)n1)CCCC2`: 21.1%; for `COc1ccc(Oc2ccc(C(F)(F)F)cn2)cc1CN1CCCC1`: -5.62%. Regarding `Oc1cc(CN2CCC(O)(Cn3ccnc3)CC2)nc2ccc(F)cc12`, the cytotoxicity at 10 µM is -44.5%. For `CC(Oc1ccc2c(c1)OCO2)C(=O)N1CCC(N2CCOCC2)CC1` (stereo unspecified), the cytotoxicity at 10 µM is -13.5%. Next, `COc1ccc(C(=O)C2CCCN(Cc3ccncc3)C2)cc1OC` (stereo unspecified): -0.677%; `COCCN(C)C(=O)c1ccccc1-n1cccn1`: -4.57%.

With `CN(Cc1nccs1)C1CCN(c2cccc(-c3cscn3)c2)CC1`, the cytotoxicity at 10 µM is -1.26%. For `Cn1ncc2c(N3CCCC4(CCNC4)C3)nc(C(C)(C)C)nc21` (stereo unspecified), the cytotoxicity at 10 µM is -45.8%. Regarding `COCc1cc(N2CCOC(c3ccc(Cl)c(Cl)c3)C2)ncn1` (stereo unspecified), the cytotoxicity at 10 µM came to 0.635%. Next, `CCN(C)S(=O)(=O)NC(C)c1cnc(N(C)C2CCCCC2)nc1C` (stereo unspecified): -123%. Turning to `CC(C)N1CCCn2nc(C(=O)NCc3ccccc3F)cc2C1`, the cytotoxicity at 10 µM is -4.87%. Regarding `O=C(c1ccon1)N1CCCCC1c1nc2cc(F)ccc2[nH]1` (stereo unspecified), the cytotoxicity at 10 µM was found to be 2.58%. For the compound `CN(Cc1ccccc1)c1ncccc1CNC1CN2CCC1CC2` (stereo unspecified), the cytotoxicity at 10 µM was 1.63%. Next, `COc1ccc(-n2ncc(C(C)NC3Cc4ccccc4C3)c2C)cc1` (stereo unspecified): -6.32%. The same measure for `COCCN1CCN(Cc2ccncc2)[C@H]2CS(=O)(=O)C[C@H]21`: -10.2%; for `CCCN(C(=O)c1ccccn1)c1nc2c(s1)CCc1c-2cnn1C`: 6.23%. The same measure for `CC1CN(C)CCN1C(=O)c1ccn(-c2ccccc2)n1` (stereo unspecified): 0.533%.

For the compound `O=C(COCC(F)(F)F)NS(=O)(=O)c1ccc2c(c1)OCCCO2`, the cytotoxicity at 10 µM was -6.8%. On to `Cc1ccoc1C(=O)N1CCCC(c2cc(C(F)(F)F)[nH]n2)C1` (stereo unspecified), for which the cytotoxicity at 10 µM came to 2.4%. Next, `CN(Cc1cccs1)C(=O)CN1CCOC(Cn2cncn2)C1` (stereo unspecified): -23.7%; `O=C(NCCc1ccn(-c2ccccc2)n1)N1CCSCC1`: -2.71%; `CCN(Cc1ccccc1)C(=O)CN1CCCC(Cn2cncn2)C1` (stereo unspecified): 0.421%.

As to `Cc1nc(CN(C)C2CCN(CC3CCCCC3)C2)no1` (stereo unspecified), the cytotoxicity at 10 µM was -7.49%. Regarding `CNC(=O)COc1ccccc1CNC1CCc2ncnn2C1` (stereo unspecified), the cytotoxicity at 10 µM is -13.6%. The same measure for `CCn1ncc2c1CCCC2NCC1=Cc2ccccc2OC1` (stereo unspecified): -4.31%. The same measure for `CN1CCCc2cc(CNC(=O)c3ccncc3)ccc21`: 7.03%.

With `Fc1ccc(F)c(CN2CCC(c3cc4ncccc4cn3)CC2)c1`, the cytotoxicity at 10 µM was -5.14%. The same measure for `Cc1ccsc1CN1C[C@@H]2COC[C@]2(CNC(=O)c2ccco2)C1`: -95.5%.

As for `C1CCC(CN2Cc3nnn(CC4CC4)c3C(COCC3CC3)C2)C1` (stereo unspecified), the cytotoxicity at 10 µM was found to be 19.7%. `CC1N(C)C(=O)COC12CCN(Cc1ccsc1)CC2` (stereo unspecified): the cytotoxicity at 10 µM is -5.24%. The same measure for `c1ccc(C[C@H]2CN(Cc3nccs3)CC[C@@H]2OCC2CC2)cc1`: -62.3%. The same measure for `CO[C@@H]1CCN(Cc2nccs2)C[C@@H]1Cc1ccccc1`: -69.5%. Consider `Cc1ccc(C(=O)N2CCC3(CCN3Cc3ccc(F)cc3)C2)cn1` (stereo unspecified), for which the cytotoxicity at 10 µM is -116%.

As for `Cn1cnc2c1C(COCC1CC1)CN(Cc1ccc3c(c1)OCO3)C2` (stereo unspecified), the cytotoxicity at 10 µM is -12%. `Cn1ccnc1C(=O)N[C@@H]1CN(CC2CCOCC2)[C@@H]2CCCO[C@@H]21`: the cytotoxicity at 10 µM is -97.8%. Take `O=C1C[C@H]2[C@@H](CCN2C(=O)Cc2ccsc2)N1Cc1cccnc1`: the cytotoxicity at 10 µM is -0.331%. Next, `COc1no[n+]([O-])c1-c1ccccc1`: 8.2%.
